Laboratory results: ChEMBL document CHEMBL5634162, “Cyclohexylalanine-Containing α-Helical Amphipathic Peptide Targets Cardiolipin, Rescuing Mitochondrial Dysfunction in Kidney Injury” (J Med Chem, 2024)
Activity calls are given as the source filed them. The rule behind the calls is not given here. Where a SMILES comes first, the peptide text is derived from it. Bridges are numbered along the chain shown (N, C = ends). Roman numbers before positions name the chains, in order. [ ]: non-standard residue; d: D form. The star is where a group is joined. 5TAMRA = CN(C)c1ccc2c(c1)Oc1cc(N(C)C)ccc1C21OC(=O)c2cc(C(=O)*)ccc21; Cha = N[C@@H](CC1CCCCC1)C(=O)O

Key:
[1] = test system: Lipid bilayer; test: Binding affinity to DLCL-rich POPC/POPE by fluorescence based analysis
[2] = test system: Lipid bilayer; test: Binding affinity to cardiolipin-rich POPC/POPE by fluorescence based analysis
In short: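 NBD-labelled peptide monomer at 1 μM in PBS, mixed with liposomes of POPC/POPE (2:1) containing 10% CL, with CL-free POPC/POPE liposomes for comparison. Association was followed by NBD fluorescence (ex 467/em 536 nm), n = 3. For dissociation, liposomes were at 100 μM and unlabelled acetylated peptide was added stepwise up to 40 μM, with a 10 min dark incubation before each read.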

[3] = Drug localization in mitochondria of human HeLa cells at EC50 incubated for 3 hrs by fluorescence based assay; format: ADME

SMILES | Activity [1] | Activity [2] | Drug uptake [3] [%]
CC(=O)N[C@@H](CC1CCCCC1)C(=O)N[C@@H](CS)C(=O)N[C@@H](CCCNC(=N)N)C(=O)N[C@@H](CC(C)C)C(=O)N[C@@H](CC1CCCCC1)C(=O)N[C@@H](CCCNC(=N)N)C(=O)N[C@@H](CCCNC(=N)N)C(=O)N[C@@H](CC1CCCCC1)C(=O)N[C@@H](CS)C(=O)N[C@@H](CCCNC(=N)N)C(N)=O (Ac-[Cha]CRL[Cha]RR[Cha]CR-NH2) | Active | Active | –
CC(=O)N[C@@H](CC1CCCCC1)C(=O)N[C@H]1CSSC[C@@H](C(=O)N[C@@H](CCCNC(=N)N)C(N)=O)NC(=O)[C@H](CC2CCCCC2)NC(=O)[C@H](CCCNC(=N)N)NC(=O)[C@H](CCCNC(=N)N)NC(=O)[C@H](CC(C)C)NC(=O)[C@H](CC2CCCCC2)NC(=O)[C@H](CCCNC(=N)N)NC(=O)[C@@H](NC(=O)[C@H](CC2CCCCC2)NC(=O)c2ccc3c(c2)C(=O)OC32c3ccc(N(C)C)cc3Oc3cc(N(C)C)ccc32)CSSC[C@@H](C(=O)N[C@@H](CCCNC(=N)N)C(N)=O)NC(=O)[C@H](CC2CCCCC2)NC(=O)[C@H](CCCNC(=N)N)NC(=O)[C@H](CCCNC(=N)N)NC(=O)[C@H](CC(C)C)NC(=O)[C@H](CC2CCCCC2)NC(=O)[C@H](CCCNC(=N)N)NC1=O (I: Ac-[Cha]CR[Cha]LRR[Cha]CR-NH2 / II: 5TAMRA-[Cha]CR[Cha]LRR[Cha]CR-NH2; disulfide I:2-II:9, I:9-II:2) | – | – | 53
CC(=O)N[C@@H](CC(C)C)C(=O)N[C@H]1CSSC[C@@H](C(=O)N[C@@H](CCCNC(=N)N)C(N)=O)NC(=O)[C@H](CC(C)C)NC(=O)[C@H](CCCNC(=N)N)NC(=O)[C@H](CCCNC(=N)N)NC(=O)[C@H](CC2CCCCC2)NC(=O)[C@H](CC2CCCCC2)NC(=O)[C@H](CCCNC(=N)N)NC(=O)[C@@H](NC(=O)[C@H](CC(C)C)NC(=O)c2ccc3c(c2)C(=O)OC32c3ccc(N(C)C)cc3Oc3cc(N(C)C)ccc32)CSSC[C@@H](C(=O)N[C@@H](CCCNC(=N)N)C(N)=O)NC(=O)[C@H](CC(C)C)NC(=O)[C@H](CCCNC(=N)N)NC(=O)[C@H](CCCNC(=N)N)NC(=O)[C@H](CC2CCCCC2)NC(=O)[C@H](CC2CCCCC2)NC(=O)[C@H](CCCNC(=N)N)NC1=O (I: Ac-LCR[Cha][Cha]RRLCR-NH2 / II: 5TAMRA-LCR[Cha][Cha]RRLCR-NH2; disulfide I:2-II:9, I:9-II:2) | – | – | 53
CC(=O)N[C@@H](CC(C)C)C(=O)N[C@H]1CSSC[C@@H](C(=O)N[C@@H](CCCNC(=N)N)C(N)=O)NC(=O)[C@H](CC(C)C)NC(=O)[C@H](CCCNC(=N)N)NC(=O)[C@H](CCCNC(=N)N)NC(=O)[C@H](CC2CCCCC2)NC(=O)[C@H](CC(C)C)NC(=O)[C@H](CCCNC(=N)N)NC(=O)[C@@H](NC(=O)[C@H](CC(C)C)NC(=O)c2ccc3c(c2)C(=O)OC32c3ccc(N(C)C)cc3Oc3cc(N(C)C)ccc32)CSSC[C@@H](C(=O)N[C@@H](CCCNC(=N)N)C(N)=O)NC(=O)[C@H](CC(C)C)NC(=O)[C@H](CCCNC(=N)N)NC(=O)[C@H](CCCNC(=N)N)NC(=O)[C@H](CC2CCCCC2)NC(=O)[C@H](CC(C)C)NC(=O)[C@H](CCCNC(=N)N)NC1=O (I: Ac-LCRL[Cha]RRLCR-NH2 / II: 5TAMRA-LCRL[Cha]RRLCR-NH2; disulfide I:2-II:9, I:9-II:2) | – | – | 53
